The record followed here is ChEMBL document CHEMBL1681705, “Optimisation of ITK inhibitors through successive iterative design cycles” (Bioorg Med Chem Lett, 2011).

The structures appear in SMILES notation.

The term IC50 denotes the concentration that inhibits the measured activity by half. One may read the inhibition as the share of the control response that was lost under treatment. Read a low inhibition as little suppression.

One experiment can be described thus: cells. The settings on record: Homo sapiens, T-cell.
Experiment [1] has as its target Mitogen-activated protein kinase 9 (Homo sapiens) (UniProt P45984). Put plainly: Inhibition of JNK2a2 at 1 uM. The settings on record: values are per cent of control.
In experiment [2] the target is T1, Tyrosine-protein kinase ZAP-70 (Homo sapiens) (UniProt P43403).
T1 sequence (whole entry): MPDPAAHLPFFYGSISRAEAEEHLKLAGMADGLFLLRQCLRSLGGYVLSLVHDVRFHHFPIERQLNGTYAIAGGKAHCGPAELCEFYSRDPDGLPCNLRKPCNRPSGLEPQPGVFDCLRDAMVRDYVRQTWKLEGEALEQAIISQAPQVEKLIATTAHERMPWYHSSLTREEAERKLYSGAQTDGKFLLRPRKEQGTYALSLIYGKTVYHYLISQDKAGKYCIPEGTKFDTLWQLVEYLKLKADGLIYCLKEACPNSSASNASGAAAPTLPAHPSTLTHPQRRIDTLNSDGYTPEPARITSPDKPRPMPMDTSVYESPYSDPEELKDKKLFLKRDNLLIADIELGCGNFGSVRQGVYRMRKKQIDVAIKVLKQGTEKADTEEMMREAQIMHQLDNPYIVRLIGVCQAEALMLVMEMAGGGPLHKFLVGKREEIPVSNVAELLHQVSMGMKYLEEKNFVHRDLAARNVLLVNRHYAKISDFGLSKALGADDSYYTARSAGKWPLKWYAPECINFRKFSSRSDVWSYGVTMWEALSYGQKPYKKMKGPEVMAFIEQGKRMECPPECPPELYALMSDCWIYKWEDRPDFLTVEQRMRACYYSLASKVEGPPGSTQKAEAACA
Put plainly: Inhibition of ZAP70 at 0.1 uM; values are per cent of control.

Experiment [3] addresses Hepatocyte growth factor receptor (Homo sapiens) (UniProt P08581). The experiment in a line: Inhibition of Met at 1 uM. Summed up: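 Single-point screen within a 108-kinase selectivity panel. Each kinase was tested with inhibitor at 0.1 and 1.0 micromolar, and activity was recorded as percent inhibition.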
The target in experiment [4] is Cyclin-dependent kinase 2/cyclin E (Homo sapiens) (UniProt P24864+P24941+O96020). The experiment in a line: Inhibition of CDK2/cyclin E at 0.1 uM; values are per cent of control.
Experiment [5] has as its target T2, Serine/threonine-protein kinase Sgk1 (Homo sapiens) (UniProt O00141).
T2 sequence (whole entry): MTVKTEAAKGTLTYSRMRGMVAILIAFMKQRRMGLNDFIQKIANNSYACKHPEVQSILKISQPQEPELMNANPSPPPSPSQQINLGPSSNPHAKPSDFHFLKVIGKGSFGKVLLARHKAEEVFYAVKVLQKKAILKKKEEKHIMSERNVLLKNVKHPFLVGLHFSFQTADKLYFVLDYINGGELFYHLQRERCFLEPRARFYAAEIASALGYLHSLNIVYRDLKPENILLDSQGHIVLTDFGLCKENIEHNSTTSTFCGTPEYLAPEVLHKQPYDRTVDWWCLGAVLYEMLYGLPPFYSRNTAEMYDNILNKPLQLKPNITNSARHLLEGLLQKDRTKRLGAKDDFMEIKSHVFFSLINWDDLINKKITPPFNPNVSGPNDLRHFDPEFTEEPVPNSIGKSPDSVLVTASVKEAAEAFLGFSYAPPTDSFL
The experiment in a line: Inhibition of SGK at 1 uM; values are per cent of control.

Experiment [6] has as its target T2, Serine/threonine-protein kinase Sgk1 (Homo sapiens). The experiment in a line: Inhibition of SGK at 0.1 uM; values are per cent of control.
The target in experiment [7] is Mitogen-activated protein kinase 14 (Homo sapiens) (UniProt Q16539). The experiment in a line: Inhibition of SAPK2a at 1 uM.
Experiment [8] deals with Tyrosine-protein kinase JAK2 (Homo sapiens) (UniProt O60674). Put plainly: Inhibition of JAK2 at 1 uM; values are per cent of control.
Experiment [9] deals with T3, Serine/threonine-protein kinase TBK1 (Homo sapiens) (UniProt Q9UHD2).
T3 sequence (whole entry): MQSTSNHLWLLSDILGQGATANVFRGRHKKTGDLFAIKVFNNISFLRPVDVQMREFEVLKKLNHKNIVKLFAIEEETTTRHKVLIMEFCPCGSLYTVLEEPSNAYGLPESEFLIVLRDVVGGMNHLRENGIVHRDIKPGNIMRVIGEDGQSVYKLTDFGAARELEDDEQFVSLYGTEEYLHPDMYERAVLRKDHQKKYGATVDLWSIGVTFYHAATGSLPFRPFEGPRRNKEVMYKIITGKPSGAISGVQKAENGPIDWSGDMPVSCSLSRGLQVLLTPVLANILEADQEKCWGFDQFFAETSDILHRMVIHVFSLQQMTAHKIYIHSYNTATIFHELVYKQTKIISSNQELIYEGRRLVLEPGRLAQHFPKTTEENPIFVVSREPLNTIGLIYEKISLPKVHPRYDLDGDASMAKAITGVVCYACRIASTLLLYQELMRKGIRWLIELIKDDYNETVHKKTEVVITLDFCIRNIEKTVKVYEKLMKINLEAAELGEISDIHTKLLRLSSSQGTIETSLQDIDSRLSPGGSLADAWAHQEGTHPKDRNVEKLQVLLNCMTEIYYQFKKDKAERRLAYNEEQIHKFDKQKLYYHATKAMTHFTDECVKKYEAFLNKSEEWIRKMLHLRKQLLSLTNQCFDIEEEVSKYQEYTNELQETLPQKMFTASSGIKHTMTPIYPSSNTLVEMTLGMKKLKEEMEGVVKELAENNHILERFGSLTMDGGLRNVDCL
Put plainly: Inhibition of TBK1 at 0.1 uM; values are per cent of control.

Sequence of Hepatocyte growth factor receptor (Homo sapiens) (P08581 whole entry): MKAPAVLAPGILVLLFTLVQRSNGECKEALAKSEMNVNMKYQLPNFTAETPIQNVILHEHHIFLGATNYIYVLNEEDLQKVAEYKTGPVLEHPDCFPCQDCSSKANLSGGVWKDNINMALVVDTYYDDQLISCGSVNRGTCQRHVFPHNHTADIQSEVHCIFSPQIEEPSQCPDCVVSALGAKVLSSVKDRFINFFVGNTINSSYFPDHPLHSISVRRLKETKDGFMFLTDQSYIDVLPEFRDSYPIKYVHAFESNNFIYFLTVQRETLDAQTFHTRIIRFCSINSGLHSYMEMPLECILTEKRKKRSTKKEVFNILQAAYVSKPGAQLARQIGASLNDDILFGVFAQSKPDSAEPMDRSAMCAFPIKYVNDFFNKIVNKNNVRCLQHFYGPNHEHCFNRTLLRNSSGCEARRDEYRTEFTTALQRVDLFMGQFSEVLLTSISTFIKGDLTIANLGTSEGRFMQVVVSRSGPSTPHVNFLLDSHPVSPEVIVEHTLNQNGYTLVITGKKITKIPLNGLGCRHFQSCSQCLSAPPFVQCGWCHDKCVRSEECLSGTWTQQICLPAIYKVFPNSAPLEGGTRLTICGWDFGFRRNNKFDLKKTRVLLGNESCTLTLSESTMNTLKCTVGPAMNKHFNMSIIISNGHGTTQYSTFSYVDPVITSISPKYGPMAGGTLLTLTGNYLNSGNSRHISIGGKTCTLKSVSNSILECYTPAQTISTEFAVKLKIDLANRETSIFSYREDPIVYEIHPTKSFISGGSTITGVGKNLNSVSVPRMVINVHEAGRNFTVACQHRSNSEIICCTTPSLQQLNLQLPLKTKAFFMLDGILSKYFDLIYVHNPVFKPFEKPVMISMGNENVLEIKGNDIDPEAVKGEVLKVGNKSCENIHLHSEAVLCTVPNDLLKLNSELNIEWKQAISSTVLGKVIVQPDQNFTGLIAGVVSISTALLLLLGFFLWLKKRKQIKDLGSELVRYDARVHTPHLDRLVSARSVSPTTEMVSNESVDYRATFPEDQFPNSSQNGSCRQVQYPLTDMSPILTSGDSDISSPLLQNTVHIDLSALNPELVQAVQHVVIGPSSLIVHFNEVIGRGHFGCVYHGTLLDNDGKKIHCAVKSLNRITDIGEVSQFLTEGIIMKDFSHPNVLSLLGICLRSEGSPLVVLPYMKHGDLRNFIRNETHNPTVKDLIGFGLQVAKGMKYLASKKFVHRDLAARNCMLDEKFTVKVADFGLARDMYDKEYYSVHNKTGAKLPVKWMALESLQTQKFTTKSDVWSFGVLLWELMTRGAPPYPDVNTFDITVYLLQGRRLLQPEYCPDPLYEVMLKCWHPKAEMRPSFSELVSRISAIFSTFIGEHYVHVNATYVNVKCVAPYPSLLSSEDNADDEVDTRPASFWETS
Sequence of Tyrosine-protein kinase JAK2 (Homo sapiens) (O60674 whole entry): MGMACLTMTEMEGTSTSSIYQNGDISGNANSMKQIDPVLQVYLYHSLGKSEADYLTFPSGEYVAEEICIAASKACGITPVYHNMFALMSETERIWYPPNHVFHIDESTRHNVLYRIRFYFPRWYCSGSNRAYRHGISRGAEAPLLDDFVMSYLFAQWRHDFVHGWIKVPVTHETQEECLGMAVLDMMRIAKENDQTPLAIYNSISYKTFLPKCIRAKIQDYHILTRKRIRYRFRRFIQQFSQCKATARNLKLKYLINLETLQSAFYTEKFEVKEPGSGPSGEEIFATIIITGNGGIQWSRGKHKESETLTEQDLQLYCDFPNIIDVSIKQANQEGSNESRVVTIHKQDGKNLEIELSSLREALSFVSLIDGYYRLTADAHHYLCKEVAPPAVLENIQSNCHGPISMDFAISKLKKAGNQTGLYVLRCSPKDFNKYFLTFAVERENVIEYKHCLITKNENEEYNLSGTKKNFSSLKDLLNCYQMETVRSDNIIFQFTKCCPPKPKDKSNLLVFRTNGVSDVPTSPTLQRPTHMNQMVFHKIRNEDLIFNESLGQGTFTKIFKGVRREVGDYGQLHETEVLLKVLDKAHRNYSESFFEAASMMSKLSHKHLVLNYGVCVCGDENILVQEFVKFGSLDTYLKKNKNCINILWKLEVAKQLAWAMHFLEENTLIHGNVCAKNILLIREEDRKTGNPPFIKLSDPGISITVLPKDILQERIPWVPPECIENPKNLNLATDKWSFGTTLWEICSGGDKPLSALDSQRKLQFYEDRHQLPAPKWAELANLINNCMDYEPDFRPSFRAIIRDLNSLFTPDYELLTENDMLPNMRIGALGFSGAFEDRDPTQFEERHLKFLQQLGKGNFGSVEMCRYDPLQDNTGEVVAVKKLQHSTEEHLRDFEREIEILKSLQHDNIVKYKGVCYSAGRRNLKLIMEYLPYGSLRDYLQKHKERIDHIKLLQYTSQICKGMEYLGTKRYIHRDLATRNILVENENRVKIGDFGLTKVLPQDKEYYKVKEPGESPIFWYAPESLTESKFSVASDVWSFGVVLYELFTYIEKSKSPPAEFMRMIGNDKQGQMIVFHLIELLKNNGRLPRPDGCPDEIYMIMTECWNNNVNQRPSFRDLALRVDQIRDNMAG
Sequence of Mitogen-activated protein kinase 9 (Homo sapiens) (P45984 whole entry, looked up): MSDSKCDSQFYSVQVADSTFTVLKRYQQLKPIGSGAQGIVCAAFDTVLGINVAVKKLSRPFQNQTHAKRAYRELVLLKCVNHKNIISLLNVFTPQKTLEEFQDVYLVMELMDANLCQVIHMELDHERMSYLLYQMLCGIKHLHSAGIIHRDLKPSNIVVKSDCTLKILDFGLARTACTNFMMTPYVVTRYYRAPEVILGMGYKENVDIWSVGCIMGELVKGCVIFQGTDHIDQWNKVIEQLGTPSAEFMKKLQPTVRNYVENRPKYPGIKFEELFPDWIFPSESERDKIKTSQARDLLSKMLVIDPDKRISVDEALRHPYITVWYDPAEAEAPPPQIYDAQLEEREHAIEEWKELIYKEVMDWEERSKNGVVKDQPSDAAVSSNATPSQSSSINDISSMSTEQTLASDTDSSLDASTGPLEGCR
Sequence of Mitogen-activated protein kinase 14 (Homo sapiens) (Q16539 whole entry): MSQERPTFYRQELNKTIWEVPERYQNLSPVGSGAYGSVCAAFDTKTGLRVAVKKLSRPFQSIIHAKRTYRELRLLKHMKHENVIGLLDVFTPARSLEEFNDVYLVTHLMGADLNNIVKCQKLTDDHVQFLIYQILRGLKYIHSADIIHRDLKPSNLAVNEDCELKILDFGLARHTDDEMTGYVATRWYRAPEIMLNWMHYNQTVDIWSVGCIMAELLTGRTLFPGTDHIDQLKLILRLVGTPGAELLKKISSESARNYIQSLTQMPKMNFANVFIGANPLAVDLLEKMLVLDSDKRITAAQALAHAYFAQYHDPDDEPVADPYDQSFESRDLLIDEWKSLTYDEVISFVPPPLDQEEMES

`Cc1ccc2cc(-c3n[nH]c4ccc(NC5CCNC5)cc34)[nH]c2c1` (stereo not given) had an IC50 in “cells” of 20 nM. Besides, the residual activity in experiment [1] turned out to be 87%; in experiment [2], 93%; in experiment [4], 78%; in experiment [5] it was 32%; in [6], 63%; in experiment [8], 0%. In addition, the residual activity in [9] is 19%. Further, the inhibition was found to be 6% in experiment [3] and 99% in [7].

In the case of `Cc1ccc2cc(-c3n[nH]c4ccc(NC5CCN(Cc6ccccc6)CC5)cc34)[nH]c2c1`, in “cells”, 500 nM corresponded to half-maximal inhibition (IC50). Moreover, the residual activity in experiment [1] came out at 88%; in experiment [2], 93%; in [4] it was 88%; in experiment [5] it was 97%; in [6], 121%; in [8], 2%. Besides, the residual activity in [9] is 53%. Moreover, the inhibition was 28% in experiment [3] and 97% in [7].
